Assay results from ChEMBL document CHEMBL3392966, “Antiproliferative activity of synthetic fatty acid amides from renewable resources” (Bioorg Med Chem, 2015).
Converted amounts (≈) assume the structure as drawn.

Columns and labels:
U-251 [1] = experiment: Antiproliferative activity against human U251 cells after 48 hrs by sulforhodamine B assay; format: functional; conditions: U-251, 48 h
Summary of the method: (§1)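 Tumor cells grown in RPMI 1640 with 5% fetal bovine serum, with penicillin/streptomycin in experimental cultures. Exposed in 96-well plates to samples in DMSO/RPMI at 0.25, 2.5, 25 and 250 µg/mL, 37 °C, 5% CO2, 48 h. Fixed with 50% trichloroacetic acid before (T0) and after treatment, protein stained with sulforhodamine B and read at 540 nm. GI50, TGI and LC50 in µg/mL from dose-response curves by non-linear regression.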

MCF7 [2] = experiment: Antiproliferative activity against human MCF7 cells after 48 hrs by sulforhodamine B assay; format: functional; conditions: MCF7, 48 h; summary of the method: as §1
NCI/ADR-RES [3] = experiment: Antiproliferative activity against human NCI/ADR-RES cells after 48 hrs by sulforhodamine B assay; format: functional; summary of the method: as §1
786-0 [4] = experiment: Antiproliferative activity against human 786-0 cells after 48 hrs by sulforhodamine B assay; format: functional; conditions: 786-0, 48 h; summary of the method: as §1
NCI-H460 [5] = experiment: Antiproliferative activity against human NCI-H460 cells after 48 hrs by sulforhodamine B assay; format: functional; conditions: NCI-H460, 48 h; summary of the method: as §1
[6] = Antiproliferative activity against human PC3 cells after 48 hrs by sulforhodamine B assay; format: functional; conditions: PC-3, 48 h; summary of the method: as §1
[7] = Antiproliferative activity against human OVCAR3 cells after 48 hrs by sulforhodamine B assay; format: functional; conditions: OVCAR-3, 48 h; summary of the method: as §1
HaCaT [8] = experiment: Cytotoxicity against human HaCaT cells after 48 hrs by sulforhodamine B assay; format: cell-based
U-251 [9] = experiment: Antiproliferative activity against human U251 cells assessed as tumor growth inhibition after 48 hrs by sulforhodamine B assay; format: functional; conditions: U-251, 48 h; summary of the method: as §1
MCF7 [10] = experiment: Antiproliferative activity against human MCF7 cells assessed as tumor growth inhibition after 48 hrs by sulforhodamine B assay; format: functional; conditions: MCF7, 48 h; summary of the method: as §1
NCI/ADR-RES [11] = experiment: Antiproliferative activity against human NCI/ADR-RES cells assessed as tumor growth inhibition after 48 hrs by sulforhodamine B assay; format: functional; summary of the method: as §1
786-0 [12] = experiment: Antiproliferative activity against human 786-0 cells assessed as tumor growth inhibition after 48 hrs by sulforhodamine B assay; format: functional; conditions: 786-0, 48 h; summary of the method: as §1
NCI-H460 [13] = experiment: Antiproliferative activity against human NCI-H460 cells assessed as tumor growth inhibition after 48 hrs by sulforhodamine B assay; format: functional; conditions: NCI-H460, 48 h; summary of the method: as §1
[14] = Antiproliferative activity against human PC3 cells assessed as tumor growth inhibition after 48 hrs by sulforhodamine B assay; format: functional; conditions: PC-3, 48 h; summary of the method: as §1
[15] = Antiproliferative activity against human OVCAR3 cells assessed as tumor growth inhibition after 48 hrs by sulforhodamine B assay; format: functional; conditions: OVCAR-3, 48 h; summary of the method: as §1
HaCaT [16] = experiment: Cytotoxicity against human HaCaT cells assessed as tumor growth inhibition after 48 hrs by sulforhodamine B assay; format: cell-based
Summary of the method: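 Non-tumor lines (human HaCaT keratinocytes; Vero) in RPMI 1640 with 5% FBS, with penicillin/streptomycin added to experimental cultures. 48 h exposure at 0.25–250 µg/mL (DMSO/RPMI), 37 °C, 5% CO2. TCA fixation at time zero and at end, sulforhodamine B protein stain, absorbance 540 nm. TGI (total growth inhibition) from non-linear regression of the dose-response curve.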

SMILES	GI50 (U-251 [1]) [µg/mL]	GI50 (MCF7 [2]) [µg/mL]	GI50 (NCI/ADR-RES [3]) [µg/mL]	GI50 (786-0 [4]) [µg/mL]	GI50 (NCI-H460 [5]) [µg/mL]	GI50 [6] [µg/mL]	GI50 [7] [µg/mL]	LC50 (HaCaT [8]) [µg/mL]	TGI (U-251 [9]) [µg/mL]	TGI (MCF7 [10]) [µg/mL]	TGI (NCI/ADR-RES [11]) [µg/mL]	TGI (786-0 [12]) [µg/mL]	TGI (NCI-H460 [13]) [µg/mL]	TGI [14] [µg/mL]	TGI [15] [µg/mL]	TGI (HaCaT [16]) [µg/mL]
CCCCCCCCCCCCCCCC(=O)N1CCOCC1	25 (≈ 76.8 µM)	15.4 (≈ 47.3 µM)	6.2 (≈ 19 µM)	33.1 (≈ 102 µM)	34.1 (≈ 105 µM)	22.2 (≈ 68.2 µM)	33.1 (≈ 102 µM)	28.9 (≈ 88.8 µM)	55.9 (≈ 172 µM)	54.7 (≈ 168 µM)	70.3 (≈ 216 µM)	69.9 (≈ 215 µM)	91 (≈ 280 µM)	36.7 (≈ 113 µM)	72.7 (≈ 223 µM)	73.7 (≈ 226 µM)
CCCCC/C=C\C/C=C\CCCCCCCC(=O)N1CCCCC1	44.2 (≈ 127 µM)	22.1 (≈ 63.6 µM)	63.2 (≈ 182 µM)	58.4 (≈ 168 µM)	29.1 (≈ 83.7 µM)	53.6 (≈ 154 µM)	48.9 (≈ 141 µM)	4.2 (≈ 12.1 µM)	22.1 (≈ 63.6 µM)	44.2 (≈ 127 µM)	63.2 (≈ 182 µM)	29.1 (≈ 83.7 µM)	53.6 (≈ 154 µM)	48.9 (≈ 141 µM)	58.4 (≈ 168 µM)	30.5 (≈ 87.7 µM)
CCCCCCCC/C=C\CCCCCCCC(=O)N[C@@H](C)c1ccccc1	5.1 (≈ 13.2 µM)	7.17 (≈ 18.6 µM)	0.3 (≈ 0.778 µM)	10.3 (≈ 26.7 µM)	15.2 (≈ 39.4 µM)	13.7 (≈ 35.5 µM)	10.5 (≈ 27.2 µM)	6.4 (≈ 16.6 µM)	17.8 (≈ 46.2 µM)	43 (≈ 112 µM)	7.1 (≈ 18.4 µM)	45.8 (≈ 119 µM)	49.3 (≈ 128 µM)	47.1 (≈ 122 µM)	45.5 (≈ 118 µM)	36.8 (≈ 95.4 µM)
CCCCCCCC/C=C/CCCCCCCC(=O)N[C@@H](C)c1ccccc1		110 (≈ 286 µM)					21.7 (≈ 56.3 µM)	24.6 (≈ 63.8 µM)	> 250	> 250	> 250	> 250	> 250	> 250	> 250	> 250
CCCCCCCCCCCCCCCCCC(=O)N1CCCC1	8 (≈ 23.7 µM)	7.4 (≈ 21.9 µM)	7.1 (≈ 21 µM)	14 (≈ 41.5 µM)	10.8 (≈ 32 µM)	9.4 (≈ 27.8 µM)	7.3 (≈ 21.6 µM)	6.3 (≈ 18.7 µM)	32.5 (≈ 96.3 µM)	39.9 (≈ 118 µM)	43.5 (≈ 129 µM)	48.4 (≈ 143 µM)	56.8 (≈ 168 µM)	36 (≈ 107 µM)	68.5 (≈ 203 µM)	27.4 (≈ 81.2 µM)
CCCCCC[C@@H](O)C/C=C\CCCCCCCC(=O)N1CCCCC1	14.8 (≈ 40.5 µM)	6.3 (≈ 17.2 µM)	22.7 (≈ 62.1 µM)	24.2 (≈ 66.2 µM)	10.7 (≈ 29.3 µM)	23.3 (≈ 63.7 µM)	16.6 (≈ 45.4 µM)	2.6 (≈ 7.11 µM)	6.3 (≈ 17.2 µM)	14.8 (≈ 40.5 µM)	22.7 (≈ 62.1 µM)	10.7 (≈ 29.3 µM)	23.3 (≈ 63.7 µM)	16.6 (≈ 45.4 µM)	24.2 (≈ 66.2 µM)	12.8 (≈ 35 µM)
CCCCCCCCCCCCCCCCCC(=O)N1CCOCC1	39.9 (≈ 113 µM)	42.8 (≈ 121 µM)	33.1 (≈ 93.6 µM)	41.1 (≈ 116 µM)	53.1 (≈ 150 µM)	41.1 (≈ 116 µM)	43.3 (≈ 122 µM)	41.5 (≈ 117 µM)	82.6 (≈ 234 µM)	81.7 (≈ 231 µM)	86.9 (≈ 246 µM)	85.6 (≈ 242 µM)	161 (≈ 455 µM)	102 (≈ 290 µM)	111 (≈ 314 µM)	94.2 (≈ 266 µM)
CCCCCCCCCCCCCCCCCC(=O)NCCO [N-(2-HYDROXYETHYL)STEARAMIDE]	117 (≈ 357 µM)	130 (≈ 395 µM)	158 (≈ 481 µM)			75.6 (≈ 231 µM)	158 (≈ 481 µM)	117.7 (≈ 359 µM)	> 250	> 250	> 250	> 250	> 250	> 250	> 250	> 250
CCCCCCCC/C=C\CCCCCCCC(=O)NCCO [OLEOYLETHANOLAMIDE]	27.3 (≈ 83.9 µM)	25.9 (≈ 79.6 µM)	9.1 (≈ 28 µM)	35.4 (≈ 109 µM)	36.5 (≈ 112 µM)	16.9 (≈ 51.9 µM)	35.4 (≈ 109 µM)	14.4 (≈ 44.2 µM)	51.3 (≈ 158 µM)	66.7 (≈ 205 µM)	39.5 (≈ 121 µM)	64.6 (≈ 198 µM)	81 (≈ 249 µM)	44.2 (≈ 136 µM)	71.7 (≈ 220 µM)	53.5 (≈ 164 µM)
CCCCCCCCCCCCCCCC(=O)NCCO [PALMIDROL]			158 (≈ 527 µM)						> 250	> 250	> 250	> 250	> 250	> 250	> 250	> 250
